The subject of test [1] is Stenotrophomonas maltophilia. As to the kind of experiment: Antimicrobial activity against Stenotrophomonas maltophilia ATCC 13637 after 18 to 24 hrs by alamar blue assay. The test is classed as functional. The following applies: Stenotrophomonas maltophilia, ATCC 13637; read-out: MIC. The essentials:
(§1)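 Broth microdilution per NCCLS in Mueller-Hinton broth, 8-point twofold dilutions, 384-well format. Exponential-phase cells at 5 × 10^5 cells/ml incubated with compound 18–24 h at 37 °C, then 20% Alamar blue added and fluorescence read. MIC90 taken as the lowest concentration preventing at least 90% bacterial growth.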
(In general: Resazurin is reduced to fluorescent resorufin, in cell work by metabolically active cells.)

Test [2] deals with Staphylococcus aureus. As to the kind of experiment: Antimicrobial activity against methicillin-resistant Staphylococcus aureus isolate NTUH4722 after 18 to 24 hrs by alamar blue assay. In kind it is functional. The gist of the method: (§2)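 Broth microdilution per NCCLS standard, Mueller-Hinton broth, 8-point twofold dilutions; exponentially growing cells at 5 10^5 cells/ml with compound, 18–24 h at 37 C; 20% Alamar blue added, fluorescence read; MIC90 taken as lowest concentration preventing at least 90% growth.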

The test system of test [3] is Staphylococcus aureus. As to the kind of experiment: Antimicrobial activity against methicillin-resistant Staphylococcus aureus ATCC 33592 after 18 to 24 hrs by alamar blue assay. The test is classed as functional. The following applies: Staphylococcus aureus, ATCC 33592; read-out: MIC. The essentials: as §2
The subject of test [4] is Bacillus subtilis. As to the kind of experiment: Antimicrobial activity against Bacillus subtilis ATCC 23857 after 18 to 24 hrs by alamar blue assay. The test is classed as functional. The gist of the method: as §1
The test system of test [5] is Mycolicibacterium smegmatis. As to the kind of experiment: Antimicrobial activity against Mycobacterium smegmatis BCRC 11565 after 18 to 24 hrs by alamar blue assay. The following applies: Mycolicibacterium smegmatis, BCRC 11565; read-out: MIC. The test is classed as functional. The essentials:
as §1

Test [6] has as its system Escherichia coli. As to the kind of experiment: Antimicrobial activity against Escherichia coli ATCC […] after 18 to 24 hrs by alamar blue assay. In kind it is functional. The settings on record: Escherichia coli; read-out: MIC. The gist of the method:
as §1

Test [7] concerns Pseudomonas aeruginosa. As to the kind of experiment: Antimicrobial activity against Pseudomonas aeruginosa ATCC 25619 after 18 to 24 hrs by alamar blue assay. In kind it is functional. The following applies: Pseudomonas aeruginosa, ATCC 25619; read-out: MIC. The essentials:
as §1

For test [8], the system named is Staphylococcus aureus. As to the kind of experiment: Antimicrobial activity against oxacillin- and methicillin-resistant Staphylococcus aureus isolate Sa-OXA-R2 after 18 to 24 hrs by alamar blue assay. The test is classed as functional. The essentials: as §2
Test [9] has as its system Acinetobacter baumannii. As to the kind of experiment: Antimicrobial activity against Acinetobacter baumannii ATCC 49139 after 18 to 24 hrs by alamar blue assay. The test is classed as functional. The settings on record: Acinetobacter baumannii, ATCC 49139; read-out: MIC. The essentials: as §1
The subject of test [10] is Serratia marcescens. As to the kind of experiment: Antimicrobial activity against Serratia marcescens ATCC 14756 after 18 to 24 hrs by alamar blue assay. The test is classed as functional. The following applies: Serratia marcescens, ATCC 14756; read-out: MIC. The gist of the method: as §1
Test [11] concerns Staphylococcus aureus. As to the kind of experiment: Antimicrobial activity against Staphylococcus aureus ATCC 29213 after 18 to 24 hrs by alamar blue assay.
Test [12] in a line: Inhibition of transglycosylase assessed as inhibition of NBD- labelled lipid II polymerization. The essentials:
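100 µM NBD-labelled lipid II incubated 30 min with full-length PBP (EC, SA or Mtb) and 10 ng/µl N-acetylmuramidase in 50 mM Tris-HCl pH 8.0, 10 mM MgCl2, 0.1% Triton X-100, 10% DMSO, 15% MeOH. Supernatant run on anion-exchange HPLC with 20 mM–0.5 M ammonium acetate gradient. Inhibition calculated from substrate peak-area percentage. IC50 determined. S. aureus strains share one SA enzyme.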

As usually defined, the MIC is the smallest concentration in the dilution series that meets the test's criterion for growth inhibition. In general, IC90 refers to the point of the concentration-response curve where the effect stands at 90%.

In brackets after ≈: the same amount, converted by molar mass.

As to `O=C(Nc1ccc(Oc2ccc(Cl)cc2)c(Cl)c1)c1cc(Br)cc(Br)c1O`, the MIC in test [1] was 16 µg/mL (≈ 30.1 µM); in [2], 0.25 µg/mL (≈ 0.47 µM); in [3] it was 0.25 µg/mL (≈ 0.47 µM); in [4] it was less than 0.03 µg/mL; in test [5], 0.5 µg/mL (≈ 0.94 µM); in test [6], 8 µg/mL (≈ 15 µM). Also, the MIC in test [7] amounted to 16 µg/mL (≈ 30.1 µM); in test [8], 0.5 µg/mL (≈ 0.94 µM); in test [9], 16 µg/mL (≈ 30.1 µM); in test [10], 16 µg/mL (≈ 30.1 µM); in [11], 0.5 µg/mL (≈ 0.94 µM). Further, the IC90 in test [12] was found to be 100 µM.

Regarding `O=C(Nc1ccc(Oc2cc3ccccc3cc2Cl)c(Cl)c1)c1cc(Cl)cc(I)c1O`, the MIC in [1] is 16 µg/mL (≈ 27.4 µM); in test [2] it was not above 0.03 µg/mL; in [3], not above 2 µg/mL; in [4] it was less than 0.03 µg/mL; in test [5], 0.5 µg/mL (≈ 0.855 µM); in test [6] it was 8 µg/mL (≈ 13.7 µM). Further, the MIC in test [7] was 16 µg/mL (≈ 27.4 µM); in [8] it was not above 0.03 µg/mL; in [9] it was 16 µg/mL (≈ 27.4 µM); in test [10], 16 µg/mL (≈ 27.4 µM); in [11], 4 µg/mL (≈ 6.84 µM). Moreover, in test [12], the IC90 was more than 100 µM.

For `O=C(Nc1cc(Cl)ccc1Oc1ccc(Br)c2ccccc12)c1cc(Cl)cc(I)c1O`, the MIC in test [1] is 16 µg/mL (≈ 25.4 µM); in [2] it was not above 0.03 µg/mL; in [3], 4 µg/mL (≈ 6.36 µM); in test [4], less than 0.03 µg/mL; in test [5] it was 0.5 µg/mL (≈ 0.795 µM); in test [6], 8 µg/mL (≈ 12.7 µM). The MIC in test [7] was 16 µg/mL (≈ 25.4 µM); in [8], not above 0.03 µg/mL; in test [9], 16 µg/mL (≈ 25.4 µM); in test [10] it was 16 µg/mL (≈ 25.4 µM); in test [11], 8 µg/mL (≈ 12.7 µM). Besides, in test [12], the IC90 turned out to be 100 µM.

Turning to `O=C(Nc1ccc(Oc2cc3ccccc3cc2Cl)c(Cl)c1)c1cc(Br)cc(Br)c1O`, the MIC is 16 µg/mL (≈ 27.5 µM) in test [1]; not above 0.03 µg/mL in test [2]; 4 µg/mL (≈ 6.87 µM) in test [3]; less than 0.03 µg/mL in [4]; 0.5 µg/mL (≈ 0.859 µM) in test [5]; 8 µg/mL (≈ 13.7 µM) in [6]. Also, the MIC in test [7] is 16 µg/mL (≈ 27.5 µM); in test [8], not above 0.03 µg/mL; in test [9] it was 16 µg/mL (≈ 27.5 µM); in [10], 16 µg/mL (≈ 27.5 µM); in test [11], 4 µg/mL (≈ 6.87 µM). Further, the IC90 in [12] was 100 µM.

Turning to `O=C(c1ccccc1)c1cc(NC(=O)c2cc(Br)cc(Br)c2O)ccc1Cl`, the MIC is 16 µg/mL (≈ 31.4 µM) in [1]; 2 µg/mL (≈ 3.92 µM) in test [2]; 1 µg/mL (≈ 1.96 µM) in test [3]; less than 0.03 µg/mL in test [4]; 0.5 µg/mL (≈ 0.981 µM) in [5]; 8 µg/mL (≈ 15.7 µM) in test [6]. Besides, the MIC in test [7] was 16 µg/mL (≈ 31.4 µM); in [8] it was 1 µg/mL (≈ 1.96 µM); in test [9] it was 16 µg/mL (≈ 31.4 µM); in test [10] it was 16 µg/mL (≈ 31.4 µM); in test [11], 1 µg/mL (≈ 1.96 µM). For the same compound, the IC90 in test [12] was determined as 100 µM.

Regarding `O=C(Nc1cc(S(=O)(=O)c2ccc(Cl)cc2)ccc1Cl)c1cc(I)cc(I)c1O`, the MIC was 16 µg/mL (≈ 23.7 µM) in test [1]; not above 0.03 µg/mL in [2]; 8 µg/mL (≈ 11.9 µM) in test [3]; less than 0.03 µg/mL in [4]; 0.5 µg/mL (≈ 0.742 µM) in test [5]; 8 µg/mL (≈ 11.9 µM) in [6]. Besides, the MIC in test [7] was 16 µg/mL (≈ 23.7 µM); in test [8], not above 0.03 µg/mL; in test [9] it was 16 µg/mL (≈ 23.7 µM); in test [10], 16 µg/mL (≈ 23.7 µM); in test [11] it was 8 µg/mL (≈ 11.9 µM). Besides, the IC90 in test [12] amounted to 100 µM.

Regarding `Cc1ccc(C(C)C)cc1Oc1ccc(Cl)cc1NC(=O)c1cc(Cl)cc(Br)c1O`, the MIC in test [1] is 16 µg/mL (≈ 31.4 µM); in test [2], not above 0.03 µg/mL; in test [3] it was 0.5 µg/mL (≈ 0.982 µM); in test [4] it was less than 0.03 µg/mL; in test [5], 0.5 µg/mL (≈ 0.982 µM); in [6], 8 µg/mL (≈ 15.7 µM). Moreover, the MIC was 16 µg/mL (≈ 31.4 µM) in test [7]; not above 0.03 µg/mL in test [8]; 16 µg/mL (≈ 31.4 µM) in [9]; 16 µg/mL (≈ 31.4 µM) in test [10]; 1 µg/mL (≈ 1.96 µM) in test [11]. For the same compound, in test [12], the IC90 was 50 µM.

Take `Cc1ccc(C(=O)c2cc(NC(=O)c3cc(I)cc(I)c3O)ccc2Cl)cc1`: the MIC in test [1] was 16 µg/mL (≈ 25.9 µM); in test [2], not above 0.03 µg/mL; in [3], 4 µg/mL (≈ 6.48 µM); in test [4], less than 0.03 µg/mL; in [5] it was 0.5 µg/mL (≈ 0.81 µM); in test [6], 8 µg/mL (≈ 13 µM). Further, the MIC is 16 µg/mL (≈ 25.9 µM) in test [7]; not above 0.03 µg/mL in test [8]; 16 µg/mL (≈ 25.9 µM) in test [9]; 16 µg/mL (≈ 25.9 µM) in test [10]; 4 µg/mL (≈ 6.48 µM) in test [11]. Moreover, the IC90 in test [12] came out at 100 µM.
